Source: ChEMBL document CHEMBL4689842, “EUbOPEN Chemogenomics Library wave 1” (2021)

Test system: HEK-293T
Assay: Multiplex assay against HEK293T;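 on Population Tubulin-Different-Phenotype (%): share of the cells with healthy nuclei that show this phenotype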
Assay type: toxicity, cell-based
Conditions: human
How it was run: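 Phenotypes for tubulin, mitochondrial mass and membrane permeability are expressed as per cents of healthy-nucleus cells. Cells were stained live at seeding with Hoechst33342, BioTracker Green Microtubule Cytoskeleton Dye, MitoTracker Red and Annexin V Alexa Fluor 680, then imaged after compound addition on a CQ1 microscope at 37°C and 5% CO2. Machine-learning gating in CellPathfinder separated Hoechst high-intensity objects from normal cells, divided normal cells by nuclear state (healthy, pyknosed, fragmented) and divided pyknosed cells into mitotic or apoptotic.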

[1] = 12 h, 1 µM, compound concentration 1 uM, replicate 1
[2] = 12 h, 1 µM, compound concentration 1 uM, replicate 2
[3] = 12 h, 10 µM, compound concentration 10 uM, replicate 1
[4] = 12 h, 10 µM, compound concentration 10 uM, replicate 2
[5] = 24 h, 1 µM, compound concentration 1 uM, replicate 1
[6] = 24 h, 1 µM, compound concentration 1 uM, replicate 2
[7] = 24 h, 10 µM, compound concentration 10 uM, replicate 1
[8] = 24 h, 10 µM, compound concentration 10 uM, replicate 2
[9] = 48 h, 1 µM, compound concentration 1 uM, replicate 1
[10] = 48 h, 1 µM, compound concentration 1 uM, replicate 2
[11] = 48 h, 10 µM, compound concentration 10 uM, replicate 1
[12] = 48 h, 10 µM, compound concentration 10 uM, replicate 2

Cc1ccc(C(=O)Nc2cccc(C(F)(F)F)c2)cc1Nc1nc(-c2cccnc2)nc2c1cnn2C
Population Apoptotic (%) [1]: 63% | Population Fragmented Nuclei (%) [1]: 15% | Population Healthy Nuclei (%) [1]: 33% | Population Hoechst High Intensity Objects (%) [1]: 19% | Population Membrane Permeable-Phenotype (%) [1]: 1% | Population Mitochondria Different-Phenotype (%) [1]: 94% | Population Mitotic Cells (%) [1]: 36% | Population Normal (%) [1]: 80% | Population Pyknosed Nuclei (%) [1]: 50% | Population Tubulin-Different-Phenotype (%) [1]: 94% | Total Cell Count [1]: 318 | Population Apoptotic (%) [2]: 27% | Population Fragmented Nuclei (%) [2]: 7% | Population Healthy Nuclei (%) [2]: 25% | Population Hoechst High Intensity Objects (%) [2]: 9% | Population Membrane Permeable-Phenotype (%) [2]: 7% | Population Mitochondria Different-Phenotype (%) [2]: 52% | Population Mitotic Cells (%) [2]: 72% | Population Normal (%) [2]: 90% | Population Pyknosed Nuclei (%) [2]: 66% | Population Tubulin-Different-Phenotype (%) [2]: 89% | Total Cell Count [2]: 162 | Population Apoptotic (%) [3]: 86% | Population Fragmented Nuclei (%) [3]: 16% | Population Healthy Nuclei (%) [3]: 7% | Population Hoechst High Intensity Objects (%) [3]: 19% | Population Membrane Permeable-Phenotype (%) [3]: 8% | Population Mitochondria Different-Phenotype (%) [3]: 91% | Population Mitotic Cells (%) [3]: 13% | Population Normal (%) [3]: 80% | Population Pyknosed Nuclei (%) [3]: 75% | Population Tubulin-Different-Phenotype (%) [3]: 91% | Total Cell Count [3]: 200 | Population Apoptotic (%) [4]: 78% | Population Fragmented Nuclei (%) [4]: 5% | Population Healthy Nuclei (%) [4]: 13% | Population Hoechst High Intensity Objects (%) [4]: 5% | Population Membrane Permeable-Phenotype (%) [4]: 4% | Population Mitochondria Different-Phenotype (%) [4]: 96% | Population Mitotic Cells (%) [4]: 21% | Population Normal (%) [4]: 94% | Population Pyknosed Nuclei (%) [4]: 81% | Population Tubulin-Different-Phenotype (%) [4]: 92% | Total Cell Count [4]: 190 | Population Apoptotic (%) [5]: 64% | Population Fragmented Nuclei (%) [5]: 14% | Population Healthy Nuclei (%) [5]: 38% | Population Hoechst High Intensity Objects (%) [5]: 16% | Population Membrane Permeable-Phenotype (%) [5]: 2% | Population Mitochondria Different-Phenotype (%) [5]: 92% | Population Mitotic Cells (%) [5]: 35% | Population Normal (%) [5]: 83% | Population Pyknosed Nuclei (%) [5]: 46% | Population Tubulin-Different-Phenotype (%) [5]: 90% | Total Cell Count [5]: 330 | Population Apoptotic (%) [6]: 51% | Population Fragmented Nuclei (%) [6]: 7% | Population Healthy Nuclei (%) [6]: 43% | Population Hoechst High Intensity Objects (%) [6]: 6% | Population Membrane Permeable-Phenotype (%) [6]: 11% | Population Mitochondria Different-Phenotype (%) [6]: 64% | Population Mitotic Cells (%) [6]: 48% | Population Normal (%) [6]: 93% | Population Pyknosed Nuclei (%) [6]: 48% | Population Tubulin-Different-Phenotype (%) [6]: 97% | Total Cell Count [6]: 172 | Population Apoptotic (%) [7]: 89% | Population Fragmented Nuclei (%) [7]: 16% | Population Healthy Nuclei (%) [7]: 10% | Population Hoechst High Intensity Objects (%) [7]: 22% | Population Membrane Permeable-Phenotype (%) [7]: 0% | Population Mitochondria Different-Phenotype (%) [7]: 100% | Population Mitotic Cells (%) [7]: 10% | Population Normal (%) [7]: 77% | Population Pyknosed Nuclei (%) [7]: 72% | Population Tubulin-Different-Phenotype (%) [7]: 100% | Total Cell Count [7]: 225 | Population Apoptotic (%) [8]: 85% | Population Fragmented Nuclei (%) [8]: 5% | Population Healthy Nuclei (%) [8]: 24% | Population Hoechst High Intensity Objects (%) [8]: 4% | Population Membrane Permeable-Phenotype (%) [8]: 4% | Population Mitochondria Different-Phenotype (%) [8]: 95% | Population Mitotic Cells (%) [8]: 14% | Population Normal (%) [8]: 95% | Population Pyknosed Nuclei (%) [8]: 70% | Population Tubulin-Different-Phenotype (%) [8]: 95% | Total Cell Count [8]: 205 | Population Apoptotic (%) [9]: 52% | Population Fragmented Nuclei (%) [9]: 21% | Population Healthy Nuclei (%) [9]: 45% | Population Hoechst High Intensity Objects (%) [9]: 15% | Population Membrane Permeable-Phenotype (%) [9]: 4% | Population Mitochondria Different-Phenotype (%) [9]: 74% | Population Mitotic Cells (%) [9]: 47% | Population Normal (%) [9]: 84% | Population Pyknosed Nuclei (%) [9]: 33% | Population Tubulin-Different-Phenotype (%) [9]: 88% | Total Cell Count [9]: 371 | Population Apoptotic (%) [10]: 47% | Population Fragmented Nuclei (%) [10]: 6% | Population Healthy Nuclei (%) [10]: 63% | Population Hoechst High Intensity Objects (%) [10]: 9% | Population Membrane Permeable-Phenotype (%) [10]: 8% | Population Mitochondria Different-Phenotype (%) [10]: 43% | Population Mitotic Cells (%) [10]: 52% | Population Normal (%) [10]: 90% | Population Pyknosed Nuclei (%) [10]: 30% | Population Tubulin-Different-Phenotype (%) [10]: 96% | Total Cell Count [10]: 230 | Population Apoptotic (%) [11]: 86% | Population Fragmented Nuclei (%) [11]: 23% | Population Healthy Nuclei (%) [11]: 15% | Population Hoechst High Intensity Objects (%) [11]: 20% | Population Membrane Permeable-Phenotype (%) [11]: 6% | Population Mitochondria Different-Phenotype (%) [11]: 100% | Population Mitotic Cells (%) [11]: 13% | Population Normal (%) [11]: 79% | Population Pyknosed Nuclei (%) [11]: 60% | Population Tubulin-Different-Phenotype (%) [11]: 96% | Total Cell Count [11]: 258 | Population Apoptotic (%) [12]: 89% | Population Fragmented Nuclei (%) [12]: 8% | Population Healthy Nuclei (%) [12]: 29% | Population Hoechst High Intensity Objects (%) [12]: 7% | Population Membrane Permeable-Phenotype (%) [12]: 1% | Population Mitochondria Different-Phenotype (%) [12]: 93% | Population Mitotic Cells (%) [12]: 10% | Population Normal (%) [12]: 92% | Population Pyknosed Nuclei (%) [12]: 61% | Population Tubulin-Different-Phenotype (%) [12]: 93% | Total Cell Count [12]: 209

NC(=O)c1cccc(-c2cc(Nc3ccc(OC(F)(F)F)cc3)ncn2)c1
Population Apoptotic (%) [1]: 23% | Population Fragmented Nuclei (%) [1]: 12% | Population Healthy Nuclei (%) [1]: 75% | Population Hoechst High Intensity Objects (%) [1]: 7% | Population Membrane Permeable-Phenotype (%) [1]: 4% | Population Mitochondria Different-Phenotype (%) [1]: 5% | Population Mitotic Cells (%) [1]: 76% | Population Normal (%) [1]: 92% | Population Pyknosed Nuclei (%) [1]: 12% | Population Tubulin-Different-Phenotype (%) [1]: 3% | Total Cell Count [1]: 801 | Population Apoptotic (%) [2]: 9% | Population Fragmented Nuclei (%) [2]: 7% | Population Healthy Nuclei (%) [2]: 88% | Population Hoechst High Intensity Objects (%) [2]: 1% | Population Membrane Permeable-Phenotype (%) [2]: 0% | Population Mitochondria Different-Phenotype (%) [2]: 10% | Population Mitotic Cells (%) [2]: 90% | Population Normal (%) [2]: 98% | Population Pyknosed Nuclei (%) [2]: 4% | Population Tubulin-Different-Phenotype (%) [2]: 5% | Total Cell Count [2]: 1607 | Population Apoptotic (%) [3]: 18% | Population Fragmented Nuclei (%) [3]: 15% | Population Healthy Nuclei (%) [3]: 54% | Population Hoechst High Intensity Objects (%) [3]: 17% | Population Membrane Permeable-Phenotype (%) [3]: 4% | Population Mitochondria Different-Phenotype (%) [3]: 4% | Population Mitotic Cells (%) [3]: 81% | Population Normal (%) [3]: 82% | Population Pyknosed Nuclei (%) [3]: 29% | Population Tubulin-Different-Phenotype (%) [3]: 4% | Total Cell Count [3]: 597 | Population Apoptotic (%) [4]: 24% | Population Fragmented Nuclei (%) [4]: 4% | Population Healthy Nuclei (%) [4]: 89% | Population Hoechst High Intensity Objects (%) [4]: 2% | Population Membrane Permeable-Phenotype (%) [4]: 0% | Population Mitochondria Different-Phenotype (%) [4]: 14% | Population Mitotic Cells (%) [4]: 75% | Population Normal (%) [4]: 97% | Population Pyknosed Nuclei (%) [4]: 6% | Population Tubulin-Different-Phenotype (%) [4]: 6% | Total Cell Count [4]: 1186 | Population Apoptotic (%) [5]: 22% | Population Fragmented Nuclei (%) [5]: 12% | Population Healthy Nuclei (%) [5]: 81% | Population Hoechst High Intensity Objects (%) [5]: 4% | Population Membrane Permeable-Phenotype (%) [5]: 7% | Population Mitochondria Different-Phenotype (%) [5]: 3% | Population Mitotic Cells (%) [5]: 77% | Population Normal (%) [5]: 95% | Population Pyknosed Nuclei (%) [5]: 5% | Population Tubulin-Different-Phenotype (%) [5]: 4% | Total Cell Count [5]: 1111 | Population Apoptotic (%) [6]: 3% | Population Fragmented Nuclei (%) [6]: 23% | Population Healthy Nuclei (%) [6]: 74% | Population Hoechst High Intensity Objects (%) [6]: 3% | Population Membrane Permeable-Phenotype (%) [6]: 4% | Population Mitochondria Different-Phenotype (%) [6]: 2% | Population Mitotic Cells (%) [6]: 96% | Population Normal (%) [6]: 96% | Population Pyknosed Nuclei (%) [6]: 2% | Population Tubulin-Different-Phenotype (%) [6]: 6% | Total Cell Count [6]: 2709 | Population Apoptotic (%) [7]: 17% | Population Fragmented Nuclei (%) [7]: 16% | Population Healthy Nuclei (%) [7]: 66% | Population Hoechst High Intensity Objects (%) [7]: 11% | Population Membrane Permeable-Phenotype (%) [7]: 3% | Population Mitochondria Different-Phenotype (%) [7]: 4% | Population Mitotic Cells (%) [7]: 82% | Population Normal (%) [7]: 88% | Population Pyknosed Nuclei (%) [7]: 17% | Population Tubulin-Different-Phenotype (%) [7]: 6% | Total Cell Count [7]: 593 | Population Apoptotic (%) [8]: 4% | Population Fragmented Nuclei (%) [8]: 9% | Population Healthy Nuclei (%) [8]: 85% | Population Hoechst High Intensity Objects (%) [8]: 3% | Population Membrane Permeable-Phenotype (%) [8]: 1% | Population Mitochondria Different-Phenotype (%) [8]: 6% | Population Mitotic Cells (%) [8]: 95% | Population Normal (%) [8]: 96% | Population Pyknosed Nuclei (%) [8]: 4% | Population Tubulin-Different-Phenotype (%) [8]: 11% | Total Cell Count [8]: 1486
